Data reported in ChEMBL document CHEMBL4382248, “Optimization of a 1,3,4-oxadiazole series for inhibition of Ca2+/calmodulin-stimulated activity of adenylyl cyclases 1 and 8 for the treatment of chronic pain” (Eur J Med Chem, 2019).
Calls of active or inactive are those of the source. The rule behind the calls is not given here.

Tests used:
Adenylate cyclase type 1 [1] = biological target: T1, Adenylate cyclase type 1 (Homo sapiens, UniProt Q08828); experiment: Inhibition of human AC1 expressed in HEK293 cells assessed as decrease in A23187-stimulated cAMP accumulation preincubated for 30 mins followed by A23187 stimulation and measured after 1 hr by fluorescence assay; assay type: cell-based
In short: (§1)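 HEK cells stably expressing AC1 or AC8; Ca2+/calmodulin-stimulated cAMP accumulation measured. Dose-response curves began at 30 µM. […] Values are the mean and SEM of three independent experiments.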
Target sequence in this assay (Q08828 whole entry): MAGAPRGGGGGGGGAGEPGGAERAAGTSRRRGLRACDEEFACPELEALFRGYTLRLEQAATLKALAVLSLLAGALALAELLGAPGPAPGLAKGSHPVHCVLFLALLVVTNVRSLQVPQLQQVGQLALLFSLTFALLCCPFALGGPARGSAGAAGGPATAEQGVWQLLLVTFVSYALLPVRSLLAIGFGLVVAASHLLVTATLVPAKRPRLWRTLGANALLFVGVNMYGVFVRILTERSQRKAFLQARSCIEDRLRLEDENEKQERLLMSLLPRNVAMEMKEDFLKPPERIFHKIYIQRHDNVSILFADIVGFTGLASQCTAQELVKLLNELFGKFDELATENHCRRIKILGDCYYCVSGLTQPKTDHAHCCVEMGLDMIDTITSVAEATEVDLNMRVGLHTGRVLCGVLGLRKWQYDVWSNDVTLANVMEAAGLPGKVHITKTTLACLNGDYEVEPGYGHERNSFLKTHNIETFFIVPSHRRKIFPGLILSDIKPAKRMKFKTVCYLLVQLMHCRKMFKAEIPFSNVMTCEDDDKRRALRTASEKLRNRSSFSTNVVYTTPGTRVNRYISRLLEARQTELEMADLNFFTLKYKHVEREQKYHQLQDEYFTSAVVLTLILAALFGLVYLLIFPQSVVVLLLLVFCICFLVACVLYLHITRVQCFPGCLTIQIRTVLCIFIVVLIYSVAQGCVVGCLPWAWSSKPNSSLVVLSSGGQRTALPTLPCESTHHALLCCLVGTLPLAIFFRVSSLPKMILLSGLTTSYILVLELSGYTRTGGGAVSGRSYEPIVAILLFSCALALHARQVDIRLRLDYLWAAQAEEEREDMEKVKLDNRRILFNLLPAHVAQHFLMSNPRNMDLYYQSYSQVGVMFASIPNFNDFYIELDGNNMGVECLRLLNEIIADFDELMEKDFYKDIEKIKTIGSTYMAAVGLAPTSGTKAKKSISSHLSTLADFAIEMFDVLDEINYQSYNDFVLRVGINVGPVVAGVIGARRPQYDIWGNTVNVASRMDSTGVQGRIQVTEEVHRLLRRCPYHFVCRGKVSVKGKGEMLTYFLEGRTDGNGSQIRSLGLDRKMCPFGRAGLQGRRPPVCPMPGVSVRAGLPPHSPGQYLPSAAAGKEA

HEK293 = experiment: (§2) Cytotoxicity against HEK293 cells expressing human AC1 at 30 uM preincubated for 30 mins followed by A23187 stimulation and measured after 1 hr by CellTiter-Glo luminescent cell viability assay relative to control; assay type: cell-based; details: hek293, 1 h, 30 µM
In short: (§3)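 Cytotoxicity in HEK lines stably expressing AC1 or AC8: single 30 µM dose, 90 min incubation. Viability was read by luminescent ATP reporter as % of DMSO-treated (100%) and Triton-X-treated (0%) controls.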

Adenylate cyclase type 8 [2] = biological target: T2, Adenylate cyclase type 8 (Homo sapiens, UniProt P40145); experiment: Inhibition of human AC8 expressed in HEK293 cells assessed as decrease in A23187-stimulated cAMP accumulation at 30 uM preincubated for 30 mins followed by A23187 stimulation and measured after 1 hr by fluorescence assay relative to control; assay type: cell-based; in short: as §1
T2 sequence (P40145 whole entry): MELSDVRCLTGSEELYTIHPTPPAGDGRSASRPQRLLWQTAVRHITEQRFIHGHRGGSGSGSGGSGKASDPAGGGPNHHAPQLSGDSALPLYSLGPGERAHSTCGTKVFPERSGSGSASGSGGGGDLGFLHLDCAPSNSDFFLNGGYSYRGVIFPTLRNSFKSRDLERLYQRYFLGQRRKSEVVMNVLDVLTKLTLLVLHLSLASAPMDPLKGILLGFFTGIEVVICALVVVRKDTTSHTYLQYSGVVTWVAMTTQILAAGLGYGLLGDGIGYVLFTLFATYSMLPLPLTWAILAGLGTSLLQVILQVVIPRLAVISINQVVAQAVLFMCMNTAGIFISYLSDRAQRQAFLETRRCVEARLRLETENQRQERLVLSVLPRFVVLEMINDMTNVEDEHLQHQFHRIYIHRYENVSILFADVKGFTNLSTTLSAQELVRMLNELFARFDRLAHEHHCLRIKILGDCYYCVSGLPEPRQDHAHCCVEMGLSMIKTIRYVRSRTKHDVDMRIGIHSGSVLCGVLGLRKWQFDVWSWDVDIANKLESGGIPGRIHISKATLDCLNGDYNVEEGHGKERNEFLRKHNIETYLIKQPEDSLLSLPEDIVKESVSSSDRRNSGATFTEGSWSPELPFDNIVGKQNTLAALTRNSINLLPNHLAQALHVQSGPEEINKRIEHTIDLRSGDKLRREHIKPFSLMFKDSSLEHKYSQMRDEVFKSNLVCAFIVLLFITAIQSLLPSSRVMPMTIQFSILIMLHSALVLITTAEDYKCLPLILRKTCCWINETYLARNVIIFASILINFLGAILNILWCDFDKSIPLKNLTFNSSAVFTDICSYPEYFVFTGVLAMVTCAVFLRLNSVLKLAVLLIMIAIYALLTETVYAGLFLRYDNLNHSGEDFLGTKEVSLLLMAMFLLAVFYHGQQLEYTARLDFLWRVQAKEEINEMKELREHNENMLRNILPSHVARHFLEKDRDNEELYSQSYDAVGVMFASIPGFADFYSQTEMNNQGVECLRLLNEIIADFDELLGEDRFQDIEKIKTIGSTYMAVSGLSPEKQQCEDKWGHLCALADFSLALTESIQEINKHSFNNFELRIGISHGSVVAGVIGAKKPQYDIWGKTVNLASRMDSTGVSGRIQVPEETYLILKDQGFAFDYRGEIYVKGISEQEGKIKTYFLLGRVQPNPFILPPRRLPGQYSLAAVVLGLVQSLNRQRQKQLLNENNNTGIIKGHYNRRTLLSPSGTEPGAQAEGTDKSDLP

Homo sapiens = species on record: Homo sapiens; experiment: Selectivity ratio of IC50 for human AC8 expressed in HEK293 cells to IC50 for human AC1 expressed in HEK293 cells; assay type: cell-based
[3] = biological target: Adenylate cyclase type 5 (Homo sapiens) (UniProt O95622); experiment: Inhibition of human AC5 expressed in HEK293 cells assessed as forskolin-stimulated cAMP accumulation at 30 uM preincubated for 30 mins followed by forskolin stimulation and measured after 1 hr by fluorescence assay relative to control; assay type: cell-based; set-up: scale not given: the % may be the effect or the level left
Chain of Adenylate cyclase type 5 (Homo sapiens) (O95622 whole entry, looked up): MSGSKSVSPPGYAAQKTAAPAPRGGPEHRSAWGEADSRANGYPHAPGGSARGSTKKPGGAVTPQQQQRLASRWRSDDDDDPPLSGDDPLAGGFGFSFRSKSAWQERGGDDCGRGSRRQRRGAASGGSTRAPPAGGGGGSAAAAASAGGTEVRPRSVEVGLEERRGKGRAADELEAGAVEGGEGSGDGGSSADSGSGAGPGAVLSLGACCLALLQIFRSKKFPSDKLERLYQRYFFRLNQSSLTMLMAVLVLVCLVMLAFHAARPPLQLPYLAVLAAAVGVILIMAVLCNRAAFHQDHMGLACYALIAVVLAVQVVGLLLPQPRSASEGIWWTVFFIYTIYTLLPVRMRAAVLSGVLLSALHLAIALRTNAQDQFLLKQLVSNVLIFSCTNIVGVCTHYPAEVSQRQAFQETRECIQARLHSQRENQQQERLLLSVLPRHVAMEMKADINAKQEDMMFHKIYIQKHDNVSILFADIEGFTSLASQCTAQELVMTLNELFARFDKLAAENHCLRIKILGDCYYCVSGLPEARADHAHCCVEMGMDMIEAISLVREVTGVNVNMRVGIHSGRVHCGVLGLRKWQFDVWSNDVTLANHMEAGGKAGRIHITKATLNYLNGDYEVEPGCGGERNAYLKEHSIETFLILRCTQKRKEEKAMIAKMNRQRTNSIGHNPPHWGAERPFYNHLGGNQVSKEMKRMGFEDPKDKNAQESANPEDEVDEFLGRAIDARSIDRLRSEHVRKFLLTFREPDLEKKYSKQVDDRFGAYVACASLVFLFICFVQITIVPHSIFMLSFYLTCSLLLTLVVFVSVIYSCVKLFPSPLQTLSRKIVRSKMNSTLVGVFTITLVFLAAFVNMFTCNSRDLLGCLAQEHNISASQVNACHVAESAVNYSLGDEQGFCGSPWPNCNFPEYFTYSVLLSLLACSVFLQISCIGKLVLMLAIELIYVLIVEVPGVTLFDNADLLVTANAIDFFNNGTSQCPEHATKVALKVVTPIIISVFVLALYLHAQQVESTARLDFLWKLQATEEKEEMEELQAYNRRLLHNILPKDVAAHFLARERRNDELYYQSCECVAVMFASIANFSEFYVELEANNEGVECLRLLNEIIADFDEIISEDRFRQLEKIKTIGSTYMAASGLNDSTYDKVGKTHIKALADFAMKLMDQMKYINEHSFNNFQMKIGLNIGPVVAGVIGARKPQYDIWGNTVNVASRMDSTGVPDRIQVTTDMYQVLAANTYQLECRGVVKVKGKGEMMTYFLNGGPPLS
In short: (§4)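 Group 2 AC2 (PKC-stimulated) or group 3 AC (forskolin-stimulated) cells were exposed to a single 30 µM dose (n = 3). cAMP activity was normalized to DMSO controls set as 100%.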

[4] = as §2; assay type: cell-based; details: HEK293 cells expressing human AC1, read-out: Activity; in short: as §3
Adenylate cyclase type 1 [5] = biological target: T1, Adenylate cyclase type 1; experiment: Inhibition of human AC1 expressed in HEK293 AC3/AC6 deficit cells assessed as decrease in forskolin-stimulated cAMP accumulation preincubated for 30 mins followed by forskolin stimulation and measured after 1 hr by fluorescence assay; assay type: cell-based
In short: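 HEK cells lacking AC3/AC6 were transiently transfected with AC1. Cells were incubated with test compounds in the presence of forskolin at 3, 10 or 30 µM, and cAMP accumulation was measured.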
Target sequence in this assay (Q08828 whole entry, looked up): as the sequence (Q08828 whole entry) above

[6] = biological target: Adenylate cyclase type 2 (Homo sapiens) (UniProt Q08462); experiment: Inhibition of human AC2 expressed in HEK293 cells assessed as PMA-stimulated cAMP accumulation at 30 uM preincubated for 30 mins followed by PMA stimulation and measured after 1 hr by fluorescence assay relative to control; assay type: cell-based; set-up: scale not given: the % may be the effect or the level left; in short: as §4
Chain of Adenylate cyclase type 2 (Homo sapiens) (Q08462 whole entry): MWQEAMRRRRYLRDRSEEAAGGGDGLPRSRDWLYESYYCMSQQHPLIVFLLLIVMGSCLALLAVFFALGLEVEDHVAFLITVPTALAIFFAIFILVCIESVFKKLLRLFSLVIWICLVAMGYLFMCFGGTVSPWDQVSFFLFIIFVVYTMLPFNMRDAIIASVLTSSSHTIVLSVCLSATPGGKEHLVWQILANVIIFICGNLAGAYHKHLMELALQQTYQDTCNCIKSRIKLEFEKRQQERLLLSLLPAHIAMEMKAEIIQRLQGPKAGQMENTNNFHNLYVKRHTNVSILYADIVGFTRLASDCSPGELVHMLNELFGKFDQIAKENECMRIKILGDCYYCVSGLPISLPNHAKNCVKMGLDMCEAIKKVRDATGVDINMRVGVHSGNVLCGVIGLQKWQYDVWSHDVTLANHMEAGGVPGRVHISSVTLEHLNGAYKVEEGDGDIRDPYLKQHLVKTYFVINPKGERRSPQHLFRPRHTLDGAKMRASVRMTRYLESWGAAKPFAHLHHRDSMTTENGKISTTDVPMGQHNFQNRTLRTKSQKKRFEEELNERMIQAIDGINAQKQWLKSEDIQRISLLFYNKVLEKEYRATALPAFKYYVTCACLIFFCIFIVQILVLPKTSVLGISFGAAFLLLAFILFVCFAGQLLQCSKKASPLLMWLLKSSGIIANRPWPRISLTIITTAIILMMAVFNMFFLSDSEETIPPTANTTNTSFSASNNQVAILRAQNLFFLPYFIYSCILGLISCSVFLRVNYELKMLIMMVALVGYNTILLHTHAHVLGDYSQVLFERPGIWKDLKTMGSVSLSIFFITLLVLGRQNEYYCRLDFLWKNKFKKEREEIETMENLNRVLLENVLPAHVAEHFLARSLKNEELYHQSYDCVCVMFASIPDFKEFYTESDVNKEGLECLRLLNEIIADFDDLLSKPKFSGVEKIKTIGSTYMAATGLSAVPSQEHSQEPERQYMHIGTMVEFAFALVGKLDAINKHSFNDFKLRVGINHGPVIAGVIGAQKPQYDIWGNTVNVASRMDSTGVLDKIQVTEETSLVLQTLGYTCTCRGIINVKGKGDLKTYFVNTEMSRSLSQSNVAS

Adenylate cyclase type 1 [7] = biological target: T1, Adenylate cyclase type 1; experiment: Inhibition of human AC1 expressed in HEK293 cells assessed as decrease in A23187-stimulated cAMP accumulation at 30 uM preincubated for 30 mins followed by A23187 stimulation and measured after 1 hr by fluorescence assay relative to control; assay type: cell-based; in short: as §1
Target sequence in this assay (Q08828 whole entry, looked up): as the sequence (Q08828 whole entry) above

Adenylate cyclase type 8 [8] = biological target: T2, Adenylate cyclase type 8; experiment: Inhibition of human AC8 expressed in HEK293 cells assessed as decrease in A23187-stimulated cAMP accumulation preincubated for 30 mins followed by A23187 stimulation and measured after 1 hr by fluorescence assay; assay type: cell-based; in short: as §1
Mus musculus [9] = experiment: Effect on mechanical sensitivity in contralateral pa in C57BL/6 mouse model of CFA-induced inflammatory pain model at 5 mg/kg, ip measured after 30 mins post dose by von Frey filament test based modified up-and-down technique; assay type: ADME, organism-based; details: in vivo, 0.5 h
In short: (§5)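 Male C57BL/6 mice (n=7) received CFA in the ipsilateral hind paw. On day 2, after baseline hypersensitivity was measured, they were given vehicle or 5 mg/kg i.p. Mechanical sensitivity of ipsilateral and contralateral paws was recorded 30 min after injection. Analysis used two-way repeated-measures ANOVA with Bonferroni test.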

Mus musculus [10] = experiment: Analgesic activity in C57BL/6 mouse model of CFA-induced inflammatory pain model assessed as reduction in mechanical sensitivity in ipsilateral paw at 5 mg/kg, ip measured after 1 day post dose by von Frey filament test based modified up-and-down technique; assay type: functional, organism-based
Mus musculus [11] = experiment: Analgesic activity in C57BL/6 mouse model of CFA-induced inflammatory pain model assessed as reduction in mechanical sensitivity in ipsilateral paw at 5 mg/kg, ip measured after 30 mins post dose by von Frey filament test based modified up-and-down technique; assay type: functional, organism-based; in short: as §5
Adenylate cyclase type 1 [12] = biological target: T1, Adenylate cyclase type 1; experiment: Inhibition of AC1 (unknown origin) expressed in HEK cells assessed as decrease in A23187-stimulated cAMP accumulation preincubated for 30 mins followed by A23187 stimulation and measured after 1 hr; assay type: cell-based; in short: as §1
Target sequence in this assay (Q08828 whole entry): as above

Row | SMILES | IC50 (Adenylate cyclase type 1 [1]) | inhibition (Adenylate cyclase type 8 [2]) | Ratio IC50 (Homo sapiens) | viability at 1 h, 30 µM [4] | also measured
1 | O=C(Nc1nnc(-c2ccccc2)o1)c1cccc(C(F)(F)F)c1 | 13 µM | 23% | > 2.3 |  | Activity (HEK293): 78%
2 | O=C(Nc1nnc(-c2ccc3c(c2)CCCC3)o1)c1cccc(C(F)(F)F)c1 |  |  | 4.9 to 9 | 107 to 125% | Activity [3]: 189%; inhibition (Adenylate cyclase type 1 [5]): Dose-dependent effect; Activity [6]: 449%
3 | O=C(Nc1nnc(-c2ccco2)o1)c1ccccc1 |  | 28% |  |  | Activity (HEK293): 73%; inhibition (Adenylate cyclase type 1 [7]): 20%
4 | CCOc1cccc2cc(-c3nnc(NC(=O)c4ccccc4SC)o3)oc12 | 11 µM |  | 1 | 127% | IC50 (Adenylate cyclase type 8 [8]): 11 µM
5 | O=C(Nc1nnc(-c2ccc(F)cc2)o1)c1ccccc1F |  | 13% |  | 87% | inhibition (Adenylate cyclase type 1 [7]): 12%
6 | CC(C)Oc1ccc(C(=O)Nc2nnc(-c3ccco3)o2)cc1 |  | 21% |  | 58% | inhibition (Adenylate cyclase type 1 [7]): 39%
7 | Cc1cc(C(=O)Nc2nnc(-c3ccc(F)cc3)o2)cc(C(F)(F)F)c1 |  |  | 2.9 | 102% | Activity (Mus musculus [9]): Non-Toxic; Activity (Mus musculus [10]): inactive; Activity (Mus musculus [11]): Active
8 | COc1ccc(-c2nnc(NC(=O)c3cc(-c4cccs4)nc4ccccc34)o2)cc1 | 4.6 µM |  | 1.2 | 118% | IC50 (Adenylate cyclase type 8 [8]): 5.6 µM
9 | O=C(Nc1nnc(-c2ccc(F)cc2)o1)c1cccc(-c2ccccc2)c1 |  |  | 3 |  | Activity (HEK293): 71%
10 | Nc1ncnc2c1NCN2C1CCCO1 (configuration not stated) |  |  |  |  | inhibition (Adenylate cyclase type 1 [5]): Dose-dependent effect
11 | COc1cc(C(=O)Nc2nnc(-c3ccc(F)cc3)o2)cc(C(F)(F)F)c1 |  |  | 5.8 | 108% | IC50 (Adenylate cyclase type 8 [8]): 29 µM
12 | O=c1cc(C(Cl)(Cl)Cl)oc2ccc(Cl)cc12 |  |  |  |  | IC50 (Adenylate cyclase type 1 [12]): 2.3 µM

Further lines, with some results ahead:

Row | IC50 (Adenylate cyclase type 1 [1]) | inhibition (Adenylate cyclase type 8 [2]) | SMILES | Ratio IC50 (Homo sapiens) | viability at 1 h, 30 µM [4] | also measured
13 | 12 µM | 25% | Cc1ccc(C(=O)Nc2nnc(-c3ccc4c(c3)OCCO4)o2)cc1 |  | 98% | Activity [3]: 194%; Activity [6]: 218%
14 | 1.5 µM |  | O=C(Nc1nnc(-c2ccc3c(c2)CCCC3)o1)c1ccc(Cl)cc1 | 2.4 | 97% | IC50 (Adenylate cyclase type 8 [8]): 3.6 µM
